Screens (PubChem)
KCNK3 inh: human KCNK3 channel inhibitors, primary screen, CHO cells, FluxOR thallium flux, B-score | actives 0.84% (n = 340,000) | FluxOR fluorescence; active compounds read low | AID 602410, 2012 | B-score at 10 µM;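 active = B-score under library mean minus 4 SD, starting fluorescence ratio at most library mean plus 5 SD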;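 note: more negative B-score means stronger inhibition of thallium flux through KCNK3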
Target sequence (O14649 whole entry, looked up): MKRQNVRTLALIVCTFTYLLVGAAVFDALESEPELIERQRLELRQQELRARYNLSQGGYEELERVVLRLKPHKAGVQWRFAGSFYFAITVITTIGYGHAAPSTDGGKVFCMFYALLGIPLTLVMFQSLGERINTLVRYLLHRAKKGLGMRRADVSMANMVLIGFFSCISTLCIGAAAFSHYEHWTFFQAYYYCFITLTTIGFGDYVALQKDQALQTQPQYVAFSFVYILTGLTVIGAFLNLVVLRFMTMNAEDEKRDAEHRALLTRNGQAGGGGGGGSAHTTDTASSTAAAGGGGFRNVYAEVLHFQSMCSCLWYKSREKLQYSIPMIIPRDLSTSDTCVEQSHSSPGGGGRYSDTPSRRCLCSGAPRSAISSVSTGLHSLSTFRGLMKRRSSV
KCNQ1 pot: potentiators or activators of KCNQ1 channel, primary screen, cell-based, thallium flux, high-throughput. Potassium voltage-gated channel subfamily KQT member 1 (Homo sapiens), P51787. CHO-K1 KCNQ1, thallium flux FluxOR fluorescence; active compounds read high. B-score at 10 µM. actives 0.35% (n = 310,000). AID 2648, 2010;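 active = fluorescence ratio B-score, a plate-corrected score, at least three library SD, with initial intensity B-score within 5 SD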
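Schedule – 37 °C overnight plating, 90-min dark dye load, 20-min compound pretreatment · System – stable KCNQ1 CHO-K1 line · Probe or stimulus – thallium- and potassium-containing depolarizing buffer · Measured by – kinetic FluxOR fluorescence, 10 s baseline plus 110 s post-stimulus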
Kir21 block: inhibitors of mouse Kir2.1 inward-rectifier potassium channel; Inward rectifier potassium channel 2 (Mus musculus), P35561; HEK293-Kir2.1, FluxOR thallium flux fluorescence; active compounds read low; B-score at 10 µM; actives 0.85% (n = 310,000); AID 1672, 2009;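 active = fluorescence ratio B-score at or below minus 3 SD of library scores, with starting-brightness B-score within 2 SD, cut at about -4.2 in these data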;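 note: channel flux triggered by added potassium and thallium sulfate stimulus; B-score of peak minus minimum fluorescence over baseline after thallium stimulus; more negative B-score means stronger Kir2.1 block with less thallium influx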
KCNQ1 inh: inhibitors of human KCNQ1 channel, primary screen, cell-based, thallium flux, high-throughput; Potassium voltage-gated channel subfamily KQT member 1 (Homo sapiens), P51787; AID 2642, 2010; actives 1.3% (n = 310,000); B-score at 10 µM; CHO-K1 KCNQ1, FluxOR thallium flux fluorescence; active compounds read high;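 active = compounds whose thallium flux B-score, printed positive for inhibition, exceeds three library SD while starting fluorescence stays within three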;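 note: channel opened by potassium depolarization with thallium stimulus after 20 min compound exposure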
hERG protect: hERG rescue from dofetilide block, primary screen, cell-based, CHO-hERG, FluxOR thallium flux, dofetilide IC70; Voltage-gated inwardly rectifying potassium channel KCNH2 (Homo sapiens), Q12809; dofetilide IC70 present; activation (rescue from dofetilide block), less the hit threshold, % at 10 µM; actives 0.51% (n = 310,000); AID 1511, 2009;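 active = activation above the mean of controls blocked by dofetilide plus 5 SD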;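 note: thallium influx through hERG after potassium depolarization seen as dye fluorescence rise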
KCNK9 inh: KCNK9 potassium channel inhibitors, primary screen, HEK293 cells, thallium flux; Potassium channel subfamily K member 9 (Homo sapiens), Q9NPC2; B-score at 10 µM; FluxOR thallium flux fluorescence; active compounds read low; actives 1.2% (n = 310,000);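 active = ratio B-score over 3 SD below the library mean, with starting fluorescence within 5 SD of its mean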;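 note: negative B-score means less thallium flux so channel inhibition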
A number is an active result; n = inactive; x = no result given. Sampled rows, rich in hits. Any-hit rate of the full collection: about 3.7%.

SMILES | KCNK3 inh | KCNQ1 pot | Kir21 block | KCNQ1 inh | hERG protect | KCNK9 inh
CCn1c(CSCc2ccc(C)cc2)nnc1SCC(=O)NCc1ccccc1 | n | n | -6 | n | n | n
CCOC(=O)c1ccc(N=c2sc(C(=O)OC)cc(=O)n2-c2ccc(C(=O)OCC)cc2)cc1 | n | n | n | 6 | n | n
C=CCN(CC=C)C(=S)NC(=O)c1ccc(OC)cc1 | n | 13 | n | n | 28 | n
CCc1ccccc1NC(=O)CN(C)C(=O)COC(=O)c1c(Cl)cccc1Cl | n | x | x | x | x | x
CCN(CC)C(=O)CSc1nc(C)cc(C)c1C#N | n | n | n | n | n | n
C=CCn1c(SCc2ccc(C(=O)Nc3nccs3)cc2)nnc1-c1ccc(C)c(Cl)c1 | n | n | n | n | n | -7.2
O=C(/C=C/c1ccccc1)Nc1cccc(C(=O)NC2CC2)c1 | n | x | x | x | x | x
c1ccc(Nc2nc(N3CCCCC3)nc(N3CCCCC3)n2)cc1 | n | n | n | 9 | n | n
CC[n+]1c(/C=C2/C=C(C)CC(C)(C)C2)sc2ccc(OC)cc21 | n | n | n | 10 | n | n
Cc1cc(OC(C)C(=O)NNC(=O)Nc2ccc(F)cc2F)cc(C)c1Cl (stereo unspecified) | n | n | n | n | n | n
Cc1ccn(CC(=O)N2CCCC(N3CCN(c4ccc(F)cc4)CC3)C2)n1 (stereo unspecified) | n | n | n | n | n | n
Cc1ccc(S(=O)(=O)NCCSCc2ccccc2)cc1 | n | n | -5.7 | n | n | n
C=CCn1c(O)c(N=Nc2nc3ccccc3c(=O)n2-c2ccccc2)c2ccccc21 | n | n | n | n | n | n
C/C(C/C(C)=C1/SC(=S)NC1=O)=C1\SC(=S)NC1=O | n | x | x | x | x | x
COc1ccc(C2=NNC(c3cc(Cl)cc4c3OCOC4)C2)c(O)c1 (stereo unspecified) | x | n | n | n | n | n
CCCCCCSc1cccc(-c2nc3ccc(Cl)cn3c2NCCCC)c1 | n | x | x | x | x | x
CCCC(=O)NC(Nc1cc(C(F)(F)F)ccc1Cl)C(Cl)(Cl)Cl (stereo unspecified) | n | n | n | n | n | n
COc1cc(C(=O)CCN2CCC(c3ccccc3)C2)cc(OC)c1OC (stereo unspecified) | n | 11 | n | n | n | n
CCOC(=O)Cc1csc(SCC(=O)Nc2cc(Cl)ccc2Oc2ccccc2)n1 | n | n | n | 11 | n | n
COc1ccc(COC(=O)CNC(=O)C2CCCCC2)cc1F | n | x | x | x | x | x
COc1cc(Cl)ccc1OCc1cc(C(=O)N(C)CC2CCCCO2)no1 (stereo unspecified) | n | n | -4.5 | n | n | n
O=C(CCSc1nc(-c2ccco2)cc(C(F)(F)F)n1)N1CCN(c2ccccn2)CC1 | n | n | n | n | n | n
COC(=O)c1sccc1NC(=S)N1CCC(C)CC1 | n | n | n | n | n | n
CCCN(CCC)C(=O)CCS(=O)(=O)c1cccc2nsnc12 | n | n | -4.5 | n | n | n
CC(C)(C)c1ccc(C(=O)NNc2ncccc2-n2cccc2)cc1 | n | n | n | 7 | n | n
SMILES | KCNK3 inh | KCNQ1 pot | Kir21 block | KCNQ1 inh | hERG protect | KCNK9 inh
COC(=O)C(C)Oc1cc(OC(C)C(=O)OC)c2c(-c3ccccc3)cc(=O)oc2c1 (stereo unspecified) | n | n | n | n | n | n
COc1ccc(C(C(=O)Nc2ccc(C(C)C)cc2)N(Cc2ccco2)C(=O)CC2NC(=O)NC2=O)cc1 (stereo unspecified) | n | n | n | 6 | n | n
CCOC(=O)N1CCC(NC(=O)CC2C(=O)NCCN2Cc2ccccc2F)CC1 (stereo unspecified) | n | n | n | n | n | n
CCN(CC)c1ccc(/C=N/NC(=O)c2nnn(-c3nonc3N)c2C(C)C)c(O)c1 | n | n | n | 7 | n | n
CC[n+]1c(/C=C/Nc2ccccc2)oc2ccc(OC)cc21 | n | n | n | n | n | n
Cc1ccc(-c2cc(-c3ccc(F)cc3)n[nH]2)c(O)c1 | n | n | n | 6 | n | n
Cc1ccc(NC(=O)c2cnn(-c3ccccc3)c2C)cc1 | n | n | n | n | n | n
